ChEMBL document CHEMBL3297658, “Potent fluorinated agelastatin analogues for chronic lymphocytic leukemia: design, synthesis, and pharmacokinetic studies” (J Med Chem, 2014)
In brackets after ≈: the same amount, converted by molar mass.

What was measured:
[1] = Antitumor activity against human JVM2 cells assessed as cell viability after 48 hrs by FACS analysis; format: functional, cell-based; details: JVM-2, 48 h
In short: (§1)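 Primary CLL patient cells or JVM-2 line cultured 48 h (37 °C, 5% CO2) in RPMI + 10% FBS with graded compound. Stained 30 min at 37 °C with 40 nM DiOC6 and 10 μg/mL PI, then flow cytometry (525 nm DiOC6, 600 nm PI). Viability = % DiOC6+/PI− relative to untreated or vehicle control. EC50 and SE fitted from dose–response curves.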

[2] = Antitumor activity against CLL1 cells isolated from CLL patient assessed as cell viability after 48 hrs by FACS analysis; format: functional, cell-based; details: Homo sapiens; in short: as §1
Liver microsome = test: Metabolic stability in human liver microsomes at 100 uM measured after 1 hr by LC/MS analysis in presence of 1 mM NADPH; format: ADME
In short: (§2)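 Microsomes (final protein 5 mg/mL, mouse or human) in 0.1 M sodium phosphate pH 7.4 with compound at 100 μM final (DMSO <1%). Preincubated 5 min at 37 °C, started with NADPH (1 mM final), run 60 min at 37 °C with agitation. Stopped with MeOH and centrifuged; supernatant analysed by LCMS. Controls: zero time, no NADPH, heat-inactivated microsomes, and 7-ethoxycoumarin as CYP substrate.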

Liver = test: Metabolic stability in mouse liver microsomes at 100 uM measured after 1 hr by LC/MS analysis in presence of 1 mM NADPH; format: ADME; in short: as §2
HeLa = test: Antitumor activity against human HeLa cells assessed as cell viability by MTT assay; format: functional, cell-based
In short: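 Adherent HeLa cells exposed to compound, then medium replaced with 0.5 mg/mL MTT in phenol-red-free RPMI and incubated overnight at 37 °C. Lysed with 15% SDS/0.015 M HCl and OD read at 570 nm once formazan dissolved. EC50 and SE derived from dose–response curves.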

[3] = Antitumor activity against CLL2 cells isolated from CLL patient assessed as cell viability after 48 hrs by FACS analysis; format: functional, cell-based, Homo sapiens; details: Homo sapiens, CLL2, 48 h; in short: as §1
[4] = Antitumor activity against CLL4 cells isolated from CLL patient assessed as cell viability after 48 hrs by FACS analysis; format: functional, cell-based; details: Homo sapiens; in short: as §1
[5] = Antitumor activity against CLL6 cells isolated from CLL patient assessed as cell viability after 48 hrs by FACS analysis; format: functional, cell-based; details: Homo sapiens, CLL6, 48 h; in short: as §1
[6] = Antitumor activity against CLL3 cells isolated from CLL patient assessed as cell viability after 48 hrs by FACS analysis; format: functional, cell-based; details: Homo sapiens; in short: as §1
[7] = Antitumor activity against CLL5 cells isolated from CLL patient assessed as cell viability after 48 hrs by FACS analysis; format: functional, cell-based; details: Homo sapiens; in short: as §1
[8] = Tmax in BALB/c mouse plasma at 5 mg/kg, ip administered as single dose by LC/MS analysis; format: ADME, organism-based; design: dose 5 mg/kg, route intraperitoneal
In short: (§3)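 Female BALB/c mice dosed at 6 weeks of age with a single intraperitoneal dose of 2.5 or 5.0 mg/kg, n = 4. Tail-vein blood taken at set times and stored at -80 °C. Samples precipitated with CH3CN, spun at 3000g for 10 min, concentrated, reconstituted in 1:1 CH3CN/H2O and quantified by LCMS. PK parameters derived from the concentration–time curves.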

[9] = Solubility of compound in water at 25 degC; format: physicochemical; details: buffer
Plasma = test: Protein binding in BALB/c mouse plasma at 50 uM after 1 to 24 hrs by LC-MS method; format: ADME, cell-free
In short: (§4)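 Compound added to pooled female BALB/c mouse plasma or serum, or to human AB serum, at 50 μM final (1% DMSO) and incubated at 37 °C with gentle agitation. Aliquots taken at 0, 0.5, 1, 2, 8, 18 and 24 h, proteins precipitated with CH3CN, spun at 3000g for 10 min, supernatant analysed by LCMS. Run in triplicate.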

Serum [10] = test: Protein binding in human AB serum at 50 uM after 1 to 24 hrs by LC-MS method; format: ADME; in short: as §4
[11] = AUC in BALB/c mouse plasma at 2.5 mg/kg, ip administered as single dose by LC/MS analysis; format: ADME, organism-based; design: dose 2.5 mg/kg, route intraperitoneal; in short: as §3
[12] = Drug recovery in BALB/c mouse plasma at 50 uM after 24 hrs by LC-MS method; format: ADME, cell-free; details: read-out: Drug recovery; in short: as §4
[13] = Drug recovery in human AB serum at 50 uM after 24 hrs by LC-MS method; format: ADME, cell-free; details: read-out: Drug recovery; in short: as §4
Serum [14] = test: Protein binding in BALB/c mouse serum at 50 uM after 1 to 24 hrs by LC-MS method; format: ADME; in short: as §4
[15] = Drug recovery in BALB/c mouse serum at 50 uM after 24 hrs by LC-MS method; format: ADME, cell-free; details: read-out: Drug recovery; in short: as §4
[16] = Half life in BALB/c mouse plasma at 2.5 mg/kg, ip administered as single dose by LC/MS analysis; format: ADME, organism-based; design: dose 2.5 mg/kg, route intraperitoneal; details: BALB/c, plasma; in short: as §3
[17] = Lipophilicity, log P of compound at 25 degC; format: physicochemical; details: octanol/water
[18] = Cmax in BALB/c mouse plasma at 5 mg/kg, ip administered as single dose by LC/MS analysis; format: ADME, organism-based; design: dose 5 mg/kg, route intraperitoneal; in short: as §3
[19] = Cmax in BALB/c mouse plasma at 2.5 mg/kg, ip administered as single dose by LC/MS analysis; format: ADME, organism-based; design: dose 2.5 mg/kg, route intraperitoneal; in short: as §3
[20] = AUC in BALB/c mouse plasma at 5 mg/kg, ip administered as single dose by LC/MS analysis; format: ADME, organism-based; design: dose 5 mg/kg, route intraperitoneal; in short: as §3
[21] = Half life in BALB/c mouse plasma at 5 mg/kg, ip administered as single dose by LC/MS analysis; format: ADME, organism-based; design: dose 5 mg/kg, route intraperitoneal; in short: as §3
[22] = Tmax in BALB/c mouse plasma at 2.5 mg/kg, ip administered as single dose by LC/MS analysis; format: ADME, organism-based; design: dose 2.5 mg/kg, route intraperitoneal; in short: as §3

| SMILES | EC50 [1] [µM] | EC50 [2] [µM] | EC50 (HeLa) [µM] | EC50 [3] [µM] | EC50 [4] [µM] | EC50 [5] [µM] | EC50 [6] [µM] | EC50 [7] [µM] | other results |
| --- | --- | --- | --- | --- | --- | --- | --- | --- | --- |
| CN1C(=O)N[C@H]2[C@@H]3NC(=O)c4cccn4[C@@H]3C[C@]21O | 120 | 541 | 61.5 | 3.9 | – | – | – | – | Stability (Liver microsome): Stable; Stability (Liver): Stable |
| CN1C(=O)N[C@H]2[C@@H]3NC(=O)c4ccc(Cl)n4[C@@H]3C[C@]21O | 0.2 | 0.95 | 0.63 | 0.32 | 1.98 | 2.2 | 3.8 | 0.34 | – |
| CN1C(=O)N[C@H]2[C@@H]3NC(=O)c4ccc(C#N)n4[C@@H]3C[C@]21O | 38 | 11.1 | 3.4 | 0.71 | 8.41 | 0.84 | 8.37 | 4.79 | – |
| CN1C(=O)N[C@H]2[C@@H]3NC(=O)c4cc(Br)c(Br)n4[C@@H]3C[C@]21O | 3.53 | 26.3 | – | 4.46 | – | – | – | – | – |
| CN1C(=O)N[C@H]2[C@@H]3NC(=O)c4cc(Br)cn4[C@@H]3C[C@]21O | 71.5 | 19.4 | – | 9.22 | – | – | – | – | – |
| CN1C(=O)N[C@H]2[C@@H]3NC(=O)c4cc(Cl)c(Cl)n4[C@@H]3C[C@]21O | 0.28 | 1.56 | 0.6 | 0.52 | 4.42 | 7.5 | 0.98 | 2.02 | – |
| CN1C(=O)N[C@H]2[C@@H]3NC(=O)c4cc(Cl)cn4[C@@H]3C[C@]21O | 5.33 | 35.9 | – | 6.05 | – | – | – | – | – |
| CN1C(=O)N[C@H]2[C@@H]3NC(=O)c4ccc(I)n4[C@@H]3C[C@]21O | 2.62 | 5.96 | 1.18 | 0.73 | 3.04 | 12.9 | 6.61 | 3.06 | – |
| CN1C(=O)N[C@H]2[C@@H]3NC(=O)c4cc(I)c(I)n4[C@@H]3C[C@]21O | 49 | 26.4 | 262 | 96 | – | – | – | – | – |
| CN1C(=O)N[C@H]2[C@@H]3NC(=O)c4cc(I)cn4[C@@H]3C[C@]21O | 222 | 25.5 | 0.061 | 94.9 | – | – | – | – | – |
| CN1C(=O)N[C@H]2[C@@H]3NC(=O)c4ccc(C(F)(F)F)n4[C@@H]3C[C@]21O | 0.66 | 0.43 | 0.15 | 0.064 | 0.33 | 0.65 | 3.04 | 28.4 | Tmax [8]: 30 min; solubility [9]: 300 µg/mL (≈ 908 µM); PPB (Plasma): Not Active; PB (Serum [10]): Not Active; AUC [11]: 12.9 µM·h; remaining at 24 h, 50 µM [12]: 65%; remaining at 24 h, 50 µM [13]: 65%; Stability (Liver microsome): Stable; PB (Serum [14]): Not Active; remaining at 24 h, 50 µM [15]: 65%; half-life [16]: 72 min; Stability (Liver): Stable; logP [17]: 0.78; Cmax [18]: 3.25 µM; Cmax [19]: 4.18 µM; AUC [20]: 6.51 µM·h; half-life [21]: 45 min; Tmax [22]: 15 min |
